Laboratory results from ChEMBL document CHEMBL1140487, “Construction of polyamine-modified uridine and adenosine derivatives--evaluation of DNA binding capacity and cytotoxicity in vitro” (Bioorg Med Chem, 2007).

Experiments:
[1] = tested on: Clupea; experiment: Effect on thermal melting point of herring testes DNA at 10 uM
Procedure, shortened: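 Herring testes DNA at 100 µM with 10 µM polyamine in 10 mM NaCl. Absorbance read at 260 nm while heating at 0.4 °C/min from 25–98 °C. The system equilibrated 15 min before the first reading, then readings were taken each degree (2 s averaging). Tm was taken from the peak of the first-derivative curve. pH was checked before and after polyamine addition.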

[2] = tested on: HCC1937; experiment: Toxicity in human HCC1937 cells after 48 hrs by MTT assay; format: cell-based; details: hcc1937, 48 h
Procedure, shortened: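 HCC1937 cells were grown in MEM α with 10% heat-inactivated FCS, NEAA, gentamycin, EGF 20 ng/ml and insulin, at 37 °C, 5% CO2. Plateau-phase cells were seeded at 0.055×10^6/ml and compounds added after 24 h at 0.1–100 µM final. Controls got PBS. MTT was added for 1 h, formazan dissolved in DMSO, A540 read. Values are % of control ± SD.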

[3] = Toxicity in human L56BrC1 cells after 48 hrs by MTT assay; format: cell-based
Procedure, shortened: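 L56Br-C1 cells were grown in RPMI 1640 with 10% heat-inactivated FCS, NEAA, insulin and penicillin/streptomycin, at 37 °C, 5% CO2. After seeding at 0.055×10^6 cells/ml and 24 h growth, compounds were added at 0.1, 1, 10 or 100 µM final; controls received PBS. After 1 h MTT, formazan was dissolved in DMSO and A540 read. Results are % of control ± SD.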

[4] = Toxicity in human SKBR3 cells after 48 hrs by MTT assay; format: cell-based; details: sk-br-3, 48 h
Procedure, shortened: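 SK-BR-3 cells were grown in RPMI 1640 with 10% FCS, NEAA and penicillin/streptomycin, no insulin, at 37 °C, 5% CO2. Cells were seeded at 0.055×10^6/ml, and 24 h later compounds were added at 0.1–100 µM final (PBS for controls). MTT was added for 1 h, formazan dissolved in DMSO, A540 read; outer wells were excluded. Values are % of control ± SD.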

[5] = tested on: Clupea; experiment: Effect on thermal melting point of herring testes DNA at 100 uM
[6] = tested on: Clupea; experiment: Effect on thermal melting point of herring testes DNA at 50 uM
[7] = tested on: Clupea; experiment: Effect on thermal melting point of herring testes DNA at 1 uM

| SMILES | Tm [1] | ΔTm [1] | Tm [5] | ΔTm [5] | Tm [6] | ΔTm [6] | Tm [7] | ΔTm [7] | Activity [2] | Activity [3] | Activity [4] |
| --- | --- | --- | --- | --- | --- | --- | --- | --- | --- | --- | --- |
| NCCCNCCCN [NORSPERMIDINE] | 77 °C | 12 °C | – | – | – | – | – | – | Non-toxic | Non-toxic | Non-toxic |
| NCCCN(CCCN)CC(=O)NCC#Cc1nc(N)c2ncn([C@@H]3O[C@H](CO)[C@@H](O)[C@H]3O)c2n1 | 66 °C | 1 °C | – | – | – | – | – | – | Non-toxic | Non-toxic | Non-toxic |
| NCCCN(CCCN)CC(=O)O | 61 °C | -4 °C | 50 °C | -15 °C | – | – | 62 °C | -3 °C | Non-toxic | Non-toxic | Non-toxic |

Now from value to compound, other results behind:

| Tm [1] | ΔTm [1] | Tm [5] | ΔTm [5] | Tm [6] | ΔTm [6] | Tm [7] | ΔTm [7] | SMILES | Activity [2] | Activity [3] | Activity [4] |
| --- | --- | --- | --- | --- | --- | --- | --- | --- | --- | --- | --- |
| 66.5 °C | 1.5 °C | – | – | – | – | – | – | NCCCN(CCCN)CC(=O)NCC#Cc1cn([C@@H]2O[C@H](CO)[C@@H](O)[C@H]2O)c(=O)[nH]c1=O | Non-toxic | Non-toxic | Non-toxic |
| 58 °C | -7 °C | 51 °C | -14 °C | 52 °C | -13 °C | – | – | C#CCNC(=O)CN(CCCN)CCCN | Non-toxic | Non-toxic | Non-toxic |
